ChEMBL document CHEMBL5042485 (J Med Chem, 2022)
Calls of active or inactive are those of the source. No cut-off for these calls is given here.

Experiments:
HCC70 [1] = assay: Antitumour activity against human HCC70 cells xenografted in BALB/c mouse assessed as tumour growth inhibition at 4 mg/kg, po bid for 21 days measured after 7 days post treatment by vernier caliper method; format: functional, organism-based; conditions: time 28.0 day
Procedure, shortened: (§1)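 Female Balb/c nude mice, 6–8 weeks old, implanted subcutaneously with HCC70 cells. At 150–200 mm3 tumours, mice were randomized, 10 per arm. Dosing was by oral gavage for 21 days, then a 7-day observation period: 2 mg/kg QD, or 2.5 or 4 mg/kg BID. Tumour volume was measured by caliper and body weight recorded twice weekly. TGI was calculated from tumour volumes.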

[2] = Oral bioavailability in CD-1 mouse 5 mg/kg measured upto 24 hrs by LC-MS/MS analysis; format: ADME, organism-based; conditions: in vivo
Procedure, shortened: (§2)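 Male CD1 mice, three per group, dosed by tail-vein injection (1 mg/kg) or oral gavage (5 mg/kg). Saphenous blood was drawn at 0.25–24 h and plasma analysed by LC–MS/MS.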

[3] = Unbound clearance in CD-1 mouse at 1 mg/kg, iv measured upto 24 hrs by LC-MS/MS analysis; format: ADME, organism-based; conditions: in vivo; procedure, shortened: as §2
[4] = Apparent permeability across apical to basolateral side in MDCK cells; format: ADME, cell-based, Canis lupus familiaris; conditions: dog
[5] = Metabolic stability in mouse liver microsomes assessed as intrinsic clearance; format: ADME, Microsome; conditions: read-out: CLH
[6] = Lipophilicity, log D of compound; format: physicochemical; conditions: octanol/water
[7] = molecular target: Cyclin-dependent kinase 2/cyclin E1 (Homo sapiens, UniProt P24941); assay: Inhibition of CDK2/cyclin E1 (unknown origin) using 5-FAM-labeled peptide as substrate in presence of ATP by mobility shift assay; format: protein-complex assay
Procedure, shortened: (§3)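 Conditions by kinase: CDK2/cyclin E1 0.5 nM with 100 μM ATP; CDK9/cyclin T1 8 nM with 30 μM ATP; CDK12/cyclin K 50 nM with 30 μM ATP.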

HCC70 [8] = assay: Antiproliferative activity against human HCC70 cells incubated for 72 hrs by Celltiter-glo assay; format: functional, cell-based; conditions: HCC70, 72 h
Procedure, shortened: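 HCC70 cells in log growth plated the day before, then incubated with compound for 72 h at ten concentrations from 4 to 0.000126 μM, duplicates per dose. Read-out was CellTiter-Glo 2.0 viability. Inhibition was calculated against the averaged DMSO signal on the same plate.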

[9] = molecular target: Cyclin-dependent kinase 7/ cyclin H (Homo sapiens, UniProt P50613); assay: Binding affinity to full length CDK7 (1 to 346 residues) /N-terminal TEV cleavable 6His tagged full length cyclinH (1 to 323 residues) (unknown origin) expressed in baculovirus infected Sf9 cells by Surface plasmon resonance assay
Sequence of Cyclin-dependent kinase 7/ cyclin H (P51946 whole entry, the tested form may be a part): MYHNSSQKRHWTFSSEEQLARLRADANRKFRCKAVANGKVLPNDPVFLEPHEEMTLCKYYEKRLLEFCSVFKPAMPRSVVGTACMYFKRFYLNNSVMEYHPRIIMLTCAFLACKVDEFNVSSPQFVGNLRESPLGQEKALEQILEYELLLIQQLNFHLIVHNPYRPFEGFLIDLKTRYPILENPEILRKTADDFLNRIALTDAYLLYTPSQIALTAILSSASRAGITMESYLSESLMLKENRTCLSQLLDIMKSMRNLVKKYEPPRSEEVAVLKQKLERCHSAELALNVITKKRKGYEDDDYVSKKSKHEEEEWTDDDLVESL
Sequence of Cyclin-dependent kinase 7/ cyclin H (P50613 whole entry, the tested form may be a part): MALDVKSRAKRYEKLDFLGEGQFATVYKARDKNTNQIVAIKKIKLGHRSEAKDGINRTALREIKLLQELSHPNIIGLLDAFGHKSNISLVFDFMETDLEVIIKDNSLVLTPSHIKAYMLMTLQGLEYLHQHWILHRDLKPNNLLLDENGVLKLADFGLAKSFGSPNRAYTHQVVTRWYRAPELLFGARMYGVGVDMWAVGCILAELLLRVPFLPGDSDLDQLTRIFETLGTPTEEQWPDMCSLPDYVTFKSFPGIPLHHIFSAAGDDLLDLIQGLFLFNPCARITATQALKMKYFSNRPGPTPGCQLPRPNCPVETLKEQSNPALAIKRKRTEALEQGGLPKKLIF
Procedure, shortened: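 SPR on CDK7/cyclin H dimer, amine-coupled to a CM5 chip at 200–400 RU, with reference flow cells subtracted. Titration was 9-step 2-fold from 20 nM in HEPES pH 7.5, 150 mM NaCl, 0.05% P20, with 70 s contact and 300 s dissociation. Slow off-rate binders were rerun 4-step 3-fold from 10 nM with 1800 s dissociation.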

CDK9/cyclin T1 = CDK9/cyclin T1 (Homo sapiens, UniProt P50750); assay: Inhibition of CDK9/cyclin T1 (unknown origin) using 5-FAM-labeled peptide as substrate in presence of ATP by mobility shift assay; format: protein-complex assay; procedure, shortened: as §3
Sequence of CDK9/cyclin T1 (O60563 whole entry): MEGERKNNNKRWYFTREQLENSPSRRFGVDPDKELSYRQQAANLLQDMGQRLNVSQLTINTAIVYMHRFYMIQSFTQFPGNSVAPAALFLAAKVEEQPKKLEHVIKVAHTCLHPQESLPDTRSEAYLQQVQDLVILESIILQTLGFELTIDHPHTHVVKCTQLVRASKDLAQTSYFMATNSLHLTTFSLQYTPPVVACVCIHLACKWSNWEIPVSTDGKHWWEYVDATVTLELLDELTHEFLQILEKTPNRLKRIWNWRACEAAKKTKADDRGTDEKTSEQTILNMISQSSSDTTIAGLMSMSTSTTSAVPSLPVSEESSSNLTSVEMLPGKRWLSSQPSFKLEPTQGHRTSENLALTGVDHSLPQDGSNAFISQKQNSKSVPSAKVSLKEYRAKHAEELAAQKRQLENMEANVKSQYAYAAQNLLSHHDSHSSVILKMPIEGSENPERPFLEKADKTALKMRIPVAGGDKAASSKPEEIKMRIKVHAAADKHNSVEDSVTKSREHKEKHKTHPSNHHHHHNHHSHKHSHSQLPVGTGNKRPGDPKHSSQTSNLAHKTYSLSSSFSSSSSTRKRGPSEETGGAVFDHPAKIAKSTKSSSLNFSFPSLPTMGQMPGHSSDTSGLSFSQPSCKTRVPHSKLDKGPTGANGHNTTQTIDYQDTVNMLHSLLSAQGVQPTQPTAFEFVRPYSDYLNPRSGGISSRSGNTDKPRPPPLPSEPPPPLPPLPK
Sequence of CDK9/cyclin T1 (P50750 whole entry): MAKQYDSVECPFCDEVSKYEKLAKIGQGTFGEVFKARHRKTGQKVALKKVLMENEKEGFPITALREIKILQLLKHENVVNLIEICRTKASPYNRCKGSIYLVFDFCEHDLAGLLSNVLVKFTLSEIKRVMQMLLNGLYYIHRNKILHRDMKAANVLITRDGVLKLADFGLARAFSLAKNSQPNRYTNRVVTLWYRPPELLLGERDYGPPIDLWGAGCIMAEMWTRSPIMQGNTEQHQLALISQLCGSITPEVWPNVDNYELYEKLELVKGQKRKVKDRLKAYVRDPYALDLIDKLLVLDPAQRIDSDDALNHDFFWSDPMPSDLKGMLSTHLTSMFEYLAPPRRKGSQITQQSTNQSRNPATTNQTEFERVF

CDK12/Cyclin K = CDK12/Cyclin K (Homo sapiens, UniProt Q9NYV4); assay: Inhibition of CDK12/cyclin K (unknown origin) using 5-FAM-labeled peptide as substrate in presence of ATP by mobility shift assay; format: protein-complex assay; procedure, shortened: as §3
Sequence of CDK12/Cyclin K (O75909 whole entry): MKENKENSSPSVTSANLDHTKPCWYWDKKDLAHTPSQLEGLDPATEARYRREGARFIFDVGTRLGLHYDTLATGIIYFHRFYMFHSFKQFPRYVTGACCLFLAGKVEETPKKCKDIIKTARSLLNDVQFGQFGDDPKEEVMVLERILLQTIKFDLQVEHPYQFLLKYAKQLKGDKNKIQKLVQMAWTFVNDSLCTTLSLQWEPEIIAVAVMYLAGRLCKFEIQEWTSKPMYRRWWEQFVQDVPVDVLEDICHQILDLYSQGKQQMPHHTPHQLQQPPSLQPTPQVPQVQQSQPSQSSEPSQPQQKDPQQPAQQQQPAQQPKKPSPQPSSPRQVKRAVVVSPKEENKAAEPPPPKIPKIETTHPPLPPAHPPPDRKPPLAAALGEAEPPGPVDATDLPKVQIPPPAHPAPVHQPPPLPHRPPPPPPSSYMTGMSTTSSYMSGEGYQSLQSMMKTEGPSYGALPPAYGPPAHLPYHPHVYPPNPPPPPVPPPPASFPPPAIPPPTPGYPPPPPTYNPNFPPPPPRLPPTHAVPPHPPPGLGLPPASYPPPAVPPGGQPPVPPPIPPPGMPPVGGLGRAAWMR
Sequence of CDK12/Cyclin K (Q9NYV4 whole entry): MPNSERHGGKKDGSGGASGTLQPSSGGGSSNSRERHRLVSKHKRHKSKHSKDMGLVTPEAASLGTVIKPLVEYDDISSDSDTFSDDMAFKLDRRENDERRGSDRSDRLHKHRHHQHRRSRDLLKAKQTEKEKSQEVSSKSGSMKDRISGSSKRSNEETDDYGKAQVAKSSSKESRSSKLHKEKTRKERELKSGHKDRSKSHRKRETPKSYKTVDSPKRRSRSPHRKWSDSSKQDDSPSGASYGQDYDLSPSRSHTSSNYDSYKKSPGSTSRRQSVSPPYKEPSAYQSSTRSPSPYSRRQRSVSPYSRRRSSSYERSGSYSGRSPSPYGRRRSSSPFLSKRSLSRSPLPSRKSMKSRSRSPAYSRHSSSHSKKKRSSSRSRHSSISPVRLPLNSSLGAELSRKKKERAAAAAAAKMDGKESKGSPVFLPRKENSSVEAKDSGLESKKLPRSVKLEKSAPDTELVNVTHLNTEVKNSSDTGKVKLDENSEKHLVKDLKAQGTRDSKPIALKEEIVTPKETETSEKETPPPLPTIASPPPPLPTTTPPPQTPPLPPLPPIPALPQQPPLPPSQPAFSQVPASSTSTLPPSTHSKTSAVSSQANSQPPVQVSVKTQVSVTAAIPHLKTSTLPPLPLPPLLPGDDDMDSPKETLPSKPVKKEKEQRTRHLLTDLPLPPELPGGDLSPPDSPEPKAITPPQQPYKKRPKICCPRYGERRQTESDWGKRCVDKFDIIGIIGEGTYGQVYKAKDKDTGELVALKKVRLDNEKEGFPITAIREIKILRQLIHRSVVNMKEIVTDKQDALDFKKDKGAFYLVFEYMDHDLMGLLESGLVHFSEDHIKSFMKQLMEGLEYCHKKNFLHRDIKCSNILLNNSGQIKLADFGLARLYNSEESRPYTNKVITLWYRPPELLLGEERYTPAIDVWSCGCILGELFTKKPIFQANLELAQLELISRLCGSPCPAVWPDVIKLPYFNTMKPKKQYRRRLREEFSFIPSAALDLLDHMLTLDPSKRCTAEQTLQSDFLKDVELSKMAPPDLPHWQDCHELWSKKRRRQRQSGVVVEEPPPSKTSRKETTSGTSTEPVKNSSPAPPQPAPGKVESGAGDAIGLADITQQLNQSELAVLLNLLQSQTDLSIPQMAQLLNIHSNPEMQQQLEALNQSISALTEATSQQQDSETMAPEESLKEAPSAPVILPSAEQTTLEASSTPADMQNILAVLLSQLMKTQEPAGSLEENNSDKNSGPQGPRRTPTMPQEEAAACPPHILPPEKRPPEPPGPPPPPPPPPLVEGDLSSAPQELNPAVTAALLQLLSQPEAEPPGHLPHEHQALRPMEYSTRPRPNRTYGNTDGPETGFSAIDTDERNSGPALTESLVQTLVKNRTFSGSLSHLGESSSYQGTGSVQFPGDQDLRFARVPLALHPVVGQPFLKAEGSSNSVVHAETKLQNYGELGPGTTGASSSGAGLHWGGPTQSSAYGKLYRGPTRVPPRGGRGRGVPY

HCC70 [10] = assay: Antitumour activity against human HCC70 cells xenografted in po dosed BALB/c mouse assessed as tumour growth inhibition administered twice daily for 21 days measured after 7 days post treatment by vernier caliper method; format: functional, organism-based; conditions: dose 2.5-4 mg/kg, time 28.0 day; procedure, shortened: as §1

| SMILES | Activity (HCC70 [1]) | bioavailability [2] [%] | CL free [3] [mL/min/kg] | Papp A→B [4] [×10⁻⁶ cm/s] | CLint scaled [5] [mL/min/kg] | logD [6] | IC50 [7] [nM] | EC50 (HCC70 [8]) [nM] | Kd [9] [nM] | IC50 (CDK9/cyclin T1) [nM] | IC50 (CDK12/Cyclin K) [nM] | Activity (HCC70 [10]) |
| --- | --- | --- | --- | --- | --- | --- | --- | --- | --- | --- | --- | --- |
| Cc1noc(C)c1-c1ccc2c(-c3nc(N[C@H]4CCCNC4)ncc3C(F)(F)F)c[nH]c2n1.Cl | Active | 36 | 712 | 4.62 | < 38 | 2.6 | 189 | 9 | 0.03 | 90 | 75 | Dose-Dependent Effect |
| CC1(C)CC[C@H](Nc2ncc(C(F)(F)F)c(-c3c[nH]c4ccccc34)n2)CN1 | – | – | – | – | 116 | 2.48 | 128 | – | 0.34 | 71 | 95 | – |
| CC1(C)CNC[C@@H](Nc2ncc(C(F)(F)F)c(-c3c[nH]c4c(P(C)(C)=O)c(C#N)ccc34)n2)C1 | – | 28 | 597 | 3.32 | 164 | 2.7 | 771 | 1 | 0.06 | 572 | 156 | – |
| CCc1cnc(N[C@H]2CCCNC2)nc1-c1c[nH]c2c(S(C)(=O)=O)c(C#N)ccc12 | – | – | 394 | 1.12 | 89 | 0.49 | 1640 | 287 | 0.15 | 907 | 215 | – |
| CP(C)(=O)c1cccc2c(-c3nc(N[C@H]4CCCNC4)ncc3C(F)(F)F)c[nH]c12 | – | 3 | 73 | 1.02 | < 38 | 0.78 | 414 | 0.2 | 0.08 | 286 | 102 | – |
| Cc1noc(C)c1-c1ccc2c(-c3nc(N[C@H]4CCCNC4)ncc3C(F)(F)F)c[nH]c2c1 | – | 16 | 514 | 1.63 | 150 | 2.71 | 460 | – | 0.1 | 138 | 112 | – |
| CCc1cnc(N[C@H]2CCCNC2)nc1-c1c[nH]c2ccccc12 | – | 2 | 473 | 0.49 | 107 | 1.29 | 923 | 230 | 0.4 | 430 | 135 | – |
| CS(=O)(=O)c1c(C#N)ccc2c(-c3nc(N[C@H]4CCCNC4)ncc3C(F)(F)F)c[nH]c12 | – | 5 | 368 | 1.86 | < 38 | 1.05 | 284 | 15 | 0.08 | 60 | 33 | – |
| CS(=O)(=O)c1ccc2c(-c3nc(N[C@H]4CCCNC4)ncc3C(F)(F)F)c[nH]c2c1 | – | – | 729 | 0.86 | < 38 | 1.31 | 299 | 89 | 0.1 | 133 | 69 | – |
| FC(F)(F)c1cnc(N[C@H]2CCCNC2)nc1-c1c[nH]c2ccccc12 | – | 100 | 568 | 11.1 | 127 | 2.02 | 42 | 11 | 0.15 | 21 | 24 | – |
| CS(=O)(=O)c1cccc2c(-c3nc(N[C@H]4CCCNC4)ncc3C(F)(F)F)c[nH]c12 | – | 49 | 309 | 3.28 | < 38 | 1.33 | 78 | 14 | 0.07 | 32 | 15 | – |
| N#Cc1ccc2c(-c3nc(N[C@H]4CCCNC4)ncc3C(F)(F)F)c[nH]c2c1 | – | 43 | 656 | 4.63 | 62 | 2.28 | 347 | 36 | 0.09 | 86 | 60 | – |
| Clc1cnc(N[C@H]2CCCNC2)nc1-c1c[nH]c2ccccc12 | – | 39 | 457 | 5.26 | 109 | 1.78 | 102 | 40 | 0.33 | 23 | 29 | – |
| CC1(C)CNC[C@@H](Nc2ncc(C(F)(F)F)c(-c3c[nH]c4ccccc34)n2)C1 | – | 40 | 1477 | – | 120 | 3.07 | 52 | – | 0.21 | 41 | 36 | – |
